# Measurements of several laboratories.
# Lines come from different studies, so protocols differ.
# Target: Dual specificity protein kinase TTK (TTK, Homo sapiens, UniProt P33981)
# Sequence (P33981 1-857, as in one of the studies): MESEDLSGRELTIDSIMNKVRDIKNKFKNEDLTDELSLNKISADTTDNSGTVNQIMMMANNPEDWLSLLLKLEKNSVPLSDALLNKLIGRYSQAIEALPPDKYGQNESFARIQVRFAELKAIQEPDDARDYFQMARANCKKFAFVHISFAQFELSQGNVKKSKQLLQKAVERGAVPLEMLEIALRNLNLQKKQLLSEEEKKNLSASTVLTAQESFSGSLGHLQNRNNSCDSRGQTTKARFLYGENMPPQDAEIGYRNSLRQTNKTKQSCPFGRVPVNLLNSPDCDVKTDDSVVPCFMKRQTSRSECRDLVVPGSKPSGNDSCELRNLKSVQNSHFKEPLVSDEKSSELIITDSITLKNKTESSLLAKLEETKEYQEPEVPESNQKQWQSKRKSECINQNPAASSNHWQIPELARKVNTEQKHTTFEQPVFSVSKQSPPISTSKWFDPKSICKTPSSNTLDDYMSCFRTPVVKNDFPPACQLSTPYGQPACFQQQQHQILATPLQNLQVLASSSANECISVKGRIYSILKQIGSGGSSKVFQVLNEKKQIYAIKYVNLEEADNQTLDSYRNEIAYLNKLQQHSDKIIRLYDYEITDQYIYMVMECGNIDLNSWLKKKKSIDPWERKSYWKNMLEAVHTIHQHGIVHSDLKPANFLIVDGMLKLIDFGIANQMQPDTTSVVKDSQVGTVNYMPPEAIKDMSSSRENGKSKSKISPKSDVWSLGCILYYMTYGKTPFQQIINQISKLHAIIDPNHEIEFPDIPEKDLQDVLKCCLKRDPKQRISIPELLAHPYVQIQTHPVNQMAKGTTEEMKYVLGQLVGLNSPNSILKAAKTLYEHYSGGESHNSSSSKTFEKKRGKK
Compound,assay,conditions,measurement,result
Cc1nccc(COC(=O)N2C[C@@H]3[C@@H](CNC(=O)c4ccc5[nH]nnc5c4)[C@@H]3C2)n1,"cell-free assay, competition with immobilised ligand",1 µM,remaining binding,89%
COc1cc(Cl)c(C(=O)N[C@@H](CN[C@H]2CC[C@@H](N)CC2)Cc2ccc(C#N)cc2)cc1-c1ccc(CN[C@H](C)c2ccc(C)cc2)o1,"enzyme activity, inhibitor",1 µM,remaining activity,95%
Cn1c2c(c3ccc(Cl)c(Cl)c31)C(C#N)C(C)(C)NC2=O (stereo not shown),"thermal stability, DSF",10 µM,ΔTm,1.2 °C
Cc1noc([C@H]2C[C@@H](c3ccc(C(F)(F)F)cc3)CN(C(=O)N3CCS(=O)(=O)C3)C2)n1,"cell-free assay, competition with immobilised ligand",1 µM,remaining binding,100%
COc1cc(/C=C/C(=O)CC(=O)/C=C/c2ccc(O)c(OC)c2)ccc1O,"enzyme activity, inhibitor",1 µM,activity vs control,51%
O=C1NC(=O)c2cc(Nc3ccc(F)cc3)c(Nc3ccc(F)cc3)cc21,cell-free assay,0.5 µM,remaining signal,95.4%
COc1cc(Nc2cnc(C#N)c(O[C@H](C)CN(C)C)n2)ncc1-c1cnn(C)c1,"enzyme activity, inhibitor, radiometric",10 µM,remaining activity,74%
CC(C)(O)[C@H]1CC[C@H](Nc2ccc3ncc(-c4cccc(C(F)(F)F)c4)n3n2)CC1,"enzyme activity, inhibitor",1 µM,remaining activity,79.8%
Cc1ccc(C(=O)NCc2ccsc2)cc1C#Cc1cn(C(C)C)c2ncnc(N)c12,"enzyme activity, inhibitor",1 µM,activity vs control,93%
CCCOc1ccc([C@H]2[C@H](C(=O)O)[C@@H](c3ccc4c(c3)OCO4)CN2CC(=O)Nc2c(CC)cccc2CC)cc1,"cell-free assay, competition with immobilised ligand",1 µM,remaining binding,94%
Cc1ccc(NC(=O)c2ccc(CN3CCN(C)CC3)cc2)cc1Nc1nc(-c2cccnc2)cs1,cell-free assay,0.5 µM,remaining signal,112%
O=C(Nc1cccnn1)N1CCC(=Cc2cccc(Oc3ccc(C(F)(F)F)cn3)c2)CC1,"cell-free assay, competition with immobilised ligand",1 µM,remaining binding,100%
Cn1c2c(c3ccc(Cl)c(Cl)c31)C(C#N)C1(CCNCC1)NC2=O (racemic),"thermal stability, DSF",10 µM,ΔTm,0.7 °C
CCS(=O)(=O)c1cc2cc(C[C@](O)(CC(C)(C)c3ccc(F)cc3C(N)=O)C(F)(F)F)[nH]c2cn1,"cell-free assay, competition with immobilised ligand",1 µM,remaining binding,99%
CCN(CC)CCNC(=O)c1c(C)[nH]c(/C=C2\C(=O)Nc3ccc(F)cc32)c1C,cell-free assay,0.5 µM,remaining signal,68%
CCN1CCC2(CC1)NC(=O)c1c(c3ccc(Cl)c(Cl)c3n1C)C2C#N (racemic),"thermal stability, DSF",10 µM,ΔTm,0.6 °C
O=C(NS(=O)(=O)c1ccc(NCC2CCOCC2)c([N+](=O)[O-])c1)c1ccc(N2CCN(Cc3ccc(C(F)(F)F)cc3-c3ccc(Cl)cc3)CC2)cc1Oc1cnc2[nH]ccc2c1,"cell-free assay, competition with immobilised ligand",1 µM,remaining binding,100%
FC(F)(F)Oc1cccc(-c2cnc3ccc(-c4ccncc4)nn23)c1,"enzyme activity, inhibitor, radiometric",5 µM,activity vs control,67%
O=C(N1CCS(=O)(=O)CC1)N1C[C@H](c2ccc(OC(F)(F)F)cc2)C[C@H](c2nc(C3CC3)no2)C1,"cell-free assay, competition with immobilised ligand",1 µM,remaining binding,82%
CC(C)(C)c1nc(-c2cccc(NS(=O)(=O)c3c(F)cccc3F)c2F)c(-c2ccnc(N)n2)s1,"enzyme activity, inhibitor, radiometric",1 µM,remaining activity,92%
O=C1Nc2ccc(Cl)cc2C1=Cc1cc(Cl)c(O)c(Cl)c1,cell-free assay,0.5 µM,remaining signal,84.4%
FC(F)c1nc2ccccc2n1-c1nc(N2CCOCC2)nc(N2CCOCC2)n1,"enzyme activity, inhibitor",10 µM,remaining activity,88%
